Only some compounds are listed: those with a hit (about 4.2% of all), similar ones and a draw of the others.
CHOP inh: blocks CHOP induction under ER stress; inhibition, % at 10 µM; 220,000 tested, 3.8% active; AID 2732; CHO-K1 CHOP-promoter luciferase, tunicamycin-induced, 15-18 h;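 active = compounds that reduced the stress-induced luciferase reporter signal by more than about 70% of percent inhibition, limit read from the data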
ANO1 activ: activates or potentiates the mouse TMEM16A chloride channel | Q8BHY3 | HEK293 TMEM16A/YFP-H148Q/I152L, iodide quench fluorescence; stronger effect = lower value | 340,000 tested, 0.3% active | B-score at 10 µM;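 active = fluorescence-ratio B-score plate-corrected deviation score at least 3 library SD below zero, with starting fluorescence score within 5 deviations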;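 note: channel opened by trigger with iodide after compound preincubation; score built on the fluorescence ratio of max minus min over baseline; more negative score means more quench and so TMEM16A activation or potentiation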
TMEM16A inh: inhibitors of mouse TMEM16A calcium-activated chloride channel; 310,000 tested, 1.2% active; normalized B-score (activity score, 25-100; higher = stronger inhibition) at 10 µM; Q8BHY3; HEK293 TMEM16A/YFP iodide influx fluorescence, ionomycin;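 active = ratio plate-corrected score three or more library SD toward inhibition, starting fluorescence score within five deviations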;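 note: score derived from kinetic fluorescence span divided by baseline fluorescence per well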
Lipid droplet: modulators of hepatic lipid droplet formation; AML12 mouse hepatocytes, oleate lipid droplets, BODIPY imaging; inhibition, % at 6.5 µM; 240,000 tested, 0.4% active; AID 1656;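 active = lipid droplet intensity inhibited by at least 50%, with more than 500 cells counted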
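Assay system: AML12 mouse liver cells | Compound: 6.5 µM single-point dosing | Schedule: Overnight exposure | Technique: Fluorescence imaging, 20x objective, two fields per well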
UPR CHOP act: activators of apoptotic arm of unfolded protein response (CHOP); CHO-CHOP luciferase reporter, UPR activation, luminescence; percent of tunicamycin response over DMSO baseline; activation, % at 10 µM; 330,000 tested, 0.34% active;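 active = at 10 µM dose, activation of 40% or more, normalized to positive control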
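Dosing – one dose, 10 µM in 0.5% DMSO · System – CHO-CHOP cells, stable luciferase reporter of PERK-eIF2a-CHOP signalling · Input – 500 cells/well · Control set – tunicamycin 10 µg/mL final as positive, DMSO-only wells as negative · Timing – 6 h compound treatment, 37 °C · Measure – % activation vs tunicamycin · Technique – luminescence read with Steady-Glo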
XBP1 UPR activ: adaptive UPR (XBP1) activation; CHO-XBP1 luciferase reporter, IRE1-XBP1 UPR activation, luminescence; percent of tunicamycin response, DMSO as zero; activation, % at 20 µM; 330,000 tested, 0.33% active;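 active = versus positive control, 20 µM dose yields 30% or more activation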
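Test system: CHO-XBP1 luciferase reporter cells | Buffer or medium: Serum-containing F12 medium, 10% FBS | Schedule: 6 h compound exposure at 37 °C, 5% CO2 | Detection: Steady-Glo luciferase glow luminescence, 10 min after reagent addition | Read-out basis: Activation, % of tunicamycin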
TMEM16A reconf: reconfirmed blocker of mouse TMEM16A calcium-activated chloride channel. shares compounds with TMEM16A inh. HEK293 TMEM16A/YFP-H148Q, iodide quench fluorescence; ionomycin added to raise cell calcium. inhibition, % at 10 µM. 2,300 tested, 39% active. AID 652189;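 active = mean duplicate percent inhibition, scaled so buffer wells are 0 and the reference blocker 100, over three buffer SD above buffer mean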
TMEM16A Ca cntr: calcium mobilization counter-screen hit for TMEM16A inhibitor series; shares compounds with TMEM16A inh; TMEM16A/YFP HEK293, Fluo4 calcium mobilization; calcium response (% of ionomycin), % at 10 µM; 2,300 tested, 2% active; AID 652231;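 active = duplicate-averaged calcium signal over 20% of the ionomycin maximum, relative to buffer baseline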;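 note: each well's signal is peak minus trough fluorescence divided by its pre-addition baseline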
Parental YFP cnt: parental YFP-HEK293 iodide quench counter-screen activity; shares compounds with TMEM16A inh; ionomycin; YFP ratio F(max-min)/F0 at 10 µM; 2,300 tested, under 10 active; AID 652233;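 active = yellow fluorescent protein signal ratio exceeding the buffer control mean by over 5 SD of those controls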;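 note: ratio is mean of duplicate wells from kinetic YFP trace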
ClC-1 rat inh: rat ClC-1 inhibition, TMEM16A specificity screen; CHO ClC-1-YFP, iodide influx fluorescence quench; iodide control reads 0, buffer control 100; shares compounds with TMEM16A inh; 2,300 tested, under 10 active; ratio percent, % at 10 µM;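 active = duplicate-mean ratio percent above the mean of iodide-only control wells, which defines zero, plus 5 of their SD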;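 note: higher percent means stronger block of ClC-1 iodide influx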
Target sequence (P35524 whole entry, looked up): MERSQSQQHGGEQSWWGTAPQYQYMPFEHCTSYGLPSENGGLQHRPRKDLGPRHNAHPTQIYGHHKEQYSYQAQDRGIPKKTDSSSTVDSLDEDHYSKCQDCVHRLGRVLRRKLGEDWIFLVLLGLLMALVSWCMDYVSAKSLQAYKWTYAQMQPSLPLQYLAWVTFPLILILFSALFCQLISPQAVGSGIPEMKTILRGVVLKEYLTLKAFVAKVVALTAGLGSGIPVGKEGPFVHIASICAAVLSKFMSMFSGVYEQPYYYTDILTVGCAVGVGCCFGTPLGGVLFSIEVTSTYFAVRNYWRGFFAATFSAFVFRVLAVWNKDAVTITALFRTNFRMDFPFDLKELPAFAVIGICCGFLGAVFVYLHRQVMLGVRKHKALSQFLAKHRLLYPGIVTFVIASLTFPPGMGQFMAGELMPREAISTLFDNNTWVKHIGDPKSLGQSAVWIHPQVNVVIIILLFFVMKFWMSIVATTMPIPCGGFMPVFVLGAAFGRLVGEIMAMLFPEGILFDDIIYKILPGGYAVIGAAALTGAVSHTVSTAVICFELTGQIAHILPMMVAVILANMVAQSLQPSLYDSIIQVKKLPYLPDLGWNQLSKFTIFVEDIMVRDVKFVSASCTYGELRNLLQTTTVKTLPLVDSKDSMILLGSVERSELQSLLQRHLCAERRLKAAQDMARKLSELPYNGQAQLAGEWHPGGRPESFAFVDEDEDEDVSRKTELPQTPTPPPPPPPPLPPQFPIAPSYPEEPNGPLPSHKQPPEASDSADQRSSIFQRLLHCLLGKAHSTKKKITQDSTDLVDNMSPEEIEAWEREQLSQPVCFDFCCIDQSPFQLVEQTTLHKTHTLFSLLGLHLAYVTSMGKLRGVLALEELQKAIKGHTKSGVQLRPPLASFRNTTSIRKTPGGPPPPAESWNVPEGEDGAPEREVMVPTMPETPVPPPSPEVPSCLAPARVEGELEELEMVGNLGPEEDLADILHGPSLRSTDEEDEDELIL
A number is an active result.

For Cc1cccc(OCCCCc2c(C)n[nH]c2C)c1C the results were CHOP inh 95, ANO1 activ inactive, TMEM16A inh 100, Lipid droplet inactive, UPR CHOP act inactive, XBP1 UPR activ inactive, TMEM16A reconf inactive, TMEM16A Ca cntr inactive, Parental YFP cnt inactive and ClC-1 rat inh inactive.
CCN(CC)S(=O)(=O)c1ccc(NC(=O)Nc2cccc(C(F)(F)F)c2)cc1 was read as CHOP inh inactive, ANO1 activ inactive, TMEM16A inh 100, Lipid droplet inactive, UPR CHOP act inactive, XBP1 UPR activ inactive, TMEM16A reconf 43.5%, TMEM16A Ca cntr inactive, Parental YFP cnt inactive and ClC-1 rat inh inactive.
`Cc1ccc(-c2noc(CCCC(=O)NC3CCCCC3)n2)cc1` gave ANO1 activ inactive, TMEM16A inh 25, Lipid droplet inactive, UPR CHOP act inactive, XBP1 UPR activ inactive, TMEM16A reconf inactive, TMEM16A Ca cntr inactive, Parental YFP cnt inactive and ClC-1 rat inh inactive.
Cc1ccc2nc(SCc3nc4c(cnn4-c4ccccc4)c(=O)[nH]3)[nH]c2c1 was read as CHOP inh 72.9, ANO1 activ inactive, TMEM16A inh 25, UPR CHOP act inactive, XBP1 UPR activ inactive, TMEM16A reconf inactive, TMEM16A Ca cntr inactive, Parental YFP cnt inactive and ClC-1 rat inh inactive.
Screening Cc1c(C(=O)OCCOc2ccccc2)[nH]c2c1C(=O)CCC2 returned CHOP inh inactive, ANO1 activ inactive, TMEM16A inh 100, Lipid droplet inactive, UPR CHOP act inactive, XBP1 UPR activ inactive, TMEM16A reconf 25%, TMEM16A Ca cntr inactive, Parental YFP cnt inactive and ClC-1 rat inh inactive.
CCCCCNC(=O)c1ccc2c(=O)n(CCCN3CCCC3=O)c(=S)[nH]c2c1 was read as CHOP inh inactive, ANO1 activ inactive, TMEM16A inh inactive, Lipid droplet inactive, UPR CHOP act inactive and XBP1 UPR activ inactive.
For CN(Cc1ccccc1F)C(=O)COc1ccc(C(=O)c2ccccc2)cc1 the results were ANO1 activ inactive, TMEM16A inh inactive, Lipid droplet inactive, UPR CHOP act inactive and XBP1 UPR activ inactive.
`CN(C)CCNc1ccc2ncn3c4ccc(O)cc4c(=O)c1c23` gave ANO1 activ inactive.
CCN1CCN(C(=O)CN2C(=O)c3ccccc3S2(=O)=O)CC1 was read as ANO1 activ inactive, TMEM16A inh inactive, UPR CHOP act inactive and XBP1 UPR activ inactive.
Cc1nc2cc(NC(=O)c3ccc(S(=O)(=O)N(C)c4ccccc4)cc3)ccc2o1 was read as ANO1 activ inactive, TMEM16A inh inactive, Lipid droplet inactive, UPR CHOP act inactive and XBP1 UPR activ inactive.
`O=C(NNC(=O)C1CCC1)c1ccccc1F` gave ANO1 activ inactive, TMEM16A inh inactive, UPR CHOP act inactive and XBP1 UPR activ inactive.
`O=c1[nH]n(-c2cccc3cccnc23)c(=O)c2ccccc12` gave CHOP inh inactive, ANO1 activ inactive, TMEM16A inh inactive, UPR CHOP act inactive and XBP1 UPR activ inactive.
O=C(CNc1cccc(S(=O)(=O)N2CCCC2)c1)Nc1cccc(Br)c1 was read as ANO1 activ inactive, TMEM16A inh 25, UPR CHOP act inactive, XBP1 UPR activ inactive, TMEM16A reconf 16.5%, TMEM16A Ca cntr inactive, Parental YFP cnt inactive and ClC-1 rat inh inactive.
Screening CCCCSc1nnc2c(n1)[nH]c1ccccc12 returned CHOP inh inactive, ANO1 activ inactive, TMEM16A inh 25, Lipid droplet inactive, UPR CHOP act inactive, XBP1 UPR activ inactive, TMEM16A reconf inactive, TMEM16A Ca cntr inactive, Parental YFP cnt inactive and ClC-1 rat inh inactive.
Screening CCCSc1nsc(NC(=O)Nc2ccc(F)cc2F)n1 returned ANO1 activ inactive, TMEM16A inh 100, Lipid droplet inactive, UPR CHOP act inactive, XBP1 UPR activ inactive, TMEM16A reconf 66%, TMEM16A Ca cntr inactive, Parental YFP cnt inactive and ClC-1 rat inh inactive.
`COc1cc(/C=C2/C(=O)NN(c3ccc(C)c(Cl)c3)C2=O)cc([N+](=O)[O-])c1O` gave ANO1 activ inactive, TMEM16A inh inactive, Lipid droplet inactive, UPR CHOP act inactive and XBP1 UPR activ inactive.
`COC(=O)c1cc(=O)n(Cc2cccs2)c(=NCc2cccs2)s1` gave CHOP inh inactive, ANO1 activ inactive, TMEM16A inh 25, UPR CHOP act inactive, XBP1 UPR activ inactive, TMEM16A reconf inactive, TMEM16A Ca cntr inactive, Parental YFP cnt inactive and ClC-1 rat inh inactive.
Screening N#CCCN1CCN(Cc2cc(-c3ccccc3)ccc2O)CC1 returned CHOP inh inactive, ANO1 activ inactive, TMEM16A inh inactive, UPR CHOP act inactive and XBP1 UPR activ inactive.
`COc1cc(C2c3c(oc4ccccc4c3=O)C(=O)N2Cc2ccco2)ccc1O` (stereo not given) gave CHOP inh inactive, ANO1 activ inactive, TMEM16A inh 25, UPR CHOP act inactive, XBP1 UPR activ inactive, TMEM16A reconf inactive, TMEM16A Ca cntr inactive, Parental YFP cnt inactive and ClC-1 rat inh inactive.
Screening COc1ccc(C(c2c[nH]c3ccccc23)c2c[nH]c3ccccc23)cc1O returned CHOP inh 75.1, ANO1 activ inactive, TMEM16A inh 100, UPR CHOP act inactive, XBP1 UPR activ inactive, TMEM16A reconf 31.5%, TMEM16A Ca cntr inactive, Parental YFP cnt inactive and ClC-1 rat inh inactive.
Screening COc1ccc(CCNc2nc(-c3ccc(O)cc3)cs2)cc1OC returned ANO1 activ inactive, TMEM16A inh 100, Lipid droplet inactive, UPR CHOP act inactive, XBP1 UPR activ inactive, TMEM16A reconf 30.5%, TMEM16A Ca cntr inactive, Parental YFP cnt inactive and ClC-1 rat inh inactive.
CS(=O)(=O)c1ccc(C(=O)NC2CCCc3ccccc32)cc1 (stereo not given) was read as CHOP inh inactive, ANO1 activ inactive, TMEM16A inh inactive, Lipid droplet inactive, UPR CHOP act inactive and XBP1 UPR activ inactive.
`COc1cccc(C2Nc3ccc4ccccc4c3C3=C2C(=O)CC(C)(C)C3)c1OCC(=O)O` (stereo not given) gave ANO1 activ inactive, TMEM16A inh inactive, Lipid droplet inactive, UPR CHOP act inactive and XBP1 UPR activ inactive.

Screening results deposited in PubChem BioAssay by several laboratories.
